Hep lipid drop: inhibitors of hepatocyte lipid droplet formation, primary screen, imaging, high-throughput imaging, BODIPY stain. AML12 mouse hepatocytes, oleate lipid droplets. inhibition, % at 6.5 µM. actives 0.4% (n = 240,000);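 active = lipid droplet intensity inhibited by at least 50%, with more than 500 cells counted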
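Test system: AML12 hepatocytes (mouse); reagent: oleate loading, 100 µM; dosing: one dose, 6.5 µM compound; incubation: overnight exposure; signal: fluorescence imaging, 20x objective, two fields per well; read-out basis: % inhibition of corrected integrated BODIPY droplet signal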
Jurkat NFkB inh: inhibitors of induced NF-kB luciferase reporter, primary screen, TCR NF-kB activation inhibitor project, cell-based, luminescence, uHTS | Jurkat, PMA/ionomycin-induced NF-kB luciferase reporter | inhibition, % at 4 µM | actives 0.53% (n = 330,000); in the data active = inhibition above about 50%
TAG inh: inhibitors of triacylglycerol accumulation, primary screen, cell-based, uHTS, fluorescence, H9c2 | H9c2 cells, Nile Red lipid (TAG) fluorescence; cells loaded with 200 µM oleic acid | inhibition, % at 12.5 µM | actives 0.66% (n = 230,000) | AID 651582, 2012;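 active = pattern-corrected inhibition of lipid staining of at least 50% with the nuclear-stain viability signal not falling by more than 50%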;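 also: 0% = DMSO wells and 100% = triacsin C control wells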
APP 5UTR inh: inhibitors of APP translation via 5'UTR reporter, primary screen, APP 5'UTR luciferase, SH-SY5Y cells. SH-SY5Y APP 5'UTR-luciferase reporter, luminescence. inhibition, % at 2 µM. actives 0.82% (n = 190,000). AID 1285, 2008;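 active = inhibition above a set limit, derived from the sample mean plus 3 SD, cut at about 45% in these data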
697 NFkB inh: inhibitors of PMA/ionomycin-induced NF-kB reporter, 697 cells, primary screen, B-cell NF-kB inhibitor project, cell-based, luminescence, uHTS | AID 435022, 2010 | actives 0.33% (n = 330,000) | 697 B-cell NF-kB luciferase reporter, 16 h | inhibition, % at 4 µM; in the data active = inhibition above about 35%
aSyn UTR inh: MLPCN primary screen, SNCA 5' untranslated region | inhibition, % (tested at 7.5 µM) | alpha-synuclein 5'UTR reporter, inhibitor activity | actives 0.82% (n = 300,000); in the data active = inhibition above about 60%;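 also: H4 neuroglioblastoma cells stably carrying SNCA 5'UTR luciferase fusion; 0% = DMSO wells and 100% = positive control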
Numbers without * were called inactive; nt = no result shown. This is a sample that favours compounds with a hit; in the whole collection about 1.9% have one here.

SMILES | Hep lipid drop | Jurkat NFkB inh | TAG inh | APP 5UTR inh | 697 NFkB inh | aSyn UTR inh
CCOC(=O)C1CCN(C(=O)C2COc3ccccc3O2)CC1 (stereo unspecified) | -24.9 | 4.8 | nt | nt | 17.5 | 22.6
COc1cc(C(=O)O/N=C(\N)Cc2ccc([N+](=O)[O-])cc2)cc(OC)c1OC | -6.1 | 26.0 | -33.8 | nt | -56.4 | 81.1*
CC(=C\c1ccccc1)/C=C1/SC(=S)N(CCCC(=O)O)C1=O | 3.5 | 9.5 | nt | nt | -11.5 | 66.6*
O=C1C=CC(=O)N1CCCCCCN1C(=O)C=CC1=O | 1.1 | nt | nt | 94.6* | nt | nt
Cc1nnc(SC(C)C(=O)N2CCc3ccccc32)s1 (stereo unspecified) | 0.6 | -8.9 | 11.6 | -21.5 | 0.2 | -11.3
CC(OC(=O)CC1CCCCC1)C(=O)Nc1cccc(C#N)c1 (stereo unspecified) | nt | -3.1 | -26.8 | nt | -9.7 | 5.4
O=C(CCCOc1ccccc1)N1CCCCC1 | nt | -60.2 | -34.8 | -103.0 | -129.2 | 70.6*
COc1ccc(/C=C/C(=O)Nc2ccccc2C(=O)O)cc1 | -11.9 | -53.4 | -12.1 | -152.4 | -100.5 | 83.1*
COCCNc1nc(N)c([N+](=O)[O-])c(NC2CCCCC2)n1 | 10.0 | 13.3 | nt | nt | -25.8 | 67.7*
CCn1ccnc1CN1CCC(n2nccc2NC(=O)c2ccccc2OC)CC1 | 4.1 | 9.3 | -11.7 | nt | -9.6 | 10.0
O=C(CCCn1c(=S)[nH]c2cc3c(cc2c1=O)OCO3)N1CCN(c2ccccc2)CC1 | nt | 0.6 | -5.1 | -14.7 | -22.0 | 9.3
CN(C)Cc1ncccc1Oc1nc2cc(-c3cccc(Cl)c3)sc2c(=O)n1C | nt | nt | 22.2 | nt | nt | nt
CCN(CC)c1ccc(N=Cc2c(C)[nH]c3ccccc23)cc1 | 36.4 | -5.1 | -1.5 | -0.1 | -51.0 | 63.4*
CCCCCCCn1c2c(c(=N)c3c1CCC3)CCCC2 | -83.5 | nt | 1.5 | 22.0 | nt | 82.5*
Cc1nnsc1C(=O)N/N=C/c1ccc2ccccc2c1O | -11.9 | 42.9 | 23.5 | 76.3* | -17.7 | 120.0*
COc1cc2nc(SCc3ccc(Cl)cc3Cl)n(Cc3cccs3)c(=N)c2cc1OC | nt | -5.1 | nt | -4.3 | 9.2 | 8.4
Cc1cc2nc(C3CCN(Cc4nnnn4Cc4ccccc4)CC3)[nH]c2cc1C | nt | 27.8 | nt | 39.8 | 32.7 | 74.2*
COc1ccc(C(=O)NN(C)c2nc(C(F)(F)F)nc3ccccc23)cc1 | -9.8 | nt | 36.7 | 94.8* | nt | 33.1
N#Cc1ccc(C23CC4(C2)[C@H](CN(P(=O)(c2ccccc2)c2ccccc2)[C@@H]4c2ccccc2)C3c2ccc(Cl)nc2)cc1 (stereo partly specified) | 34.2 | 27.3 | 51.5* | nt | 21.6 | 29.6
COc1cccc(/C=N/Nc2nc(Nc3ccc([N+](=O)[O-])cc3)nc(N3CCCC3)n2)c1O | 3.7 | 44.8 | nt | 42.6 | 18.2 | 65.0*
O=C(N/N=C/c1c[nH]c2ccccc12)c1cc(Br)ccc1O | -3.1 | -2.5 | nt | nt | 13.2 | -10.7
Cc1csc(NC(=O)c2cc3c(s2)CCCC3)n1 | nt | -111.5 | -20.9 | -164.6 | 34.0 | 29.2
Cc1cc(C(=O)COC(=O)c2ccccc2O)c(C)n1Cc1cccs1 | -3.0 | 26.7 | nt | -7.6 | 0.6 | 92.7*
C=CC(C)(C)c1cc2cc3ccoc3cc2oc1=O | -1.7 | 1.1 | -5.2 | -10.7 | -10.5 | -24.1
CC(=O)Nc1ccc(Sc2ccc([N+](=O)[O-])o2)cc1 | nt | nt | 62.5* | nt | nt | nt
COc1ccc(OCCN2C(=O)c3ccccc3C2=O)c([N+](=O)[O-])c1 | -6.4 | -6.7 | 9.4 | nt | -39.3 | 0.0
Cc1nn(-c2nc3ccccc3[nH]2)c(=O)c2ccccc12 | 29.3 | nt | 2.6 | 74.1* | nt | 115.0*
O=C(Cc1c[nH]c2ccccc12)N/N=C/c1ccccc1O | -2.8 | -9.6 | 18.7 | nt | 22.5 | 8.6
Cc1ccc2c(c1)S(=O)(=O)c1ccc3ccccc3c1N2 | nt | nt | -6.5 | nt | nt | nt
Cc1ccc(Cl)cc1NC(=O)C1CCCN(S(C)(=O)=O)C1 (stereo unspecified) | -2.4 | 15.2 | -2.7 | nt | 21.0 | 9.5
